Bioassay records deposited in PubChem BioAssay by Sanford-Burnham Center for Chemical Genomics.
Hits are enriched below; roughly 2.3% of the tested compounds scored in any of these assays.
MT1-MMP act inh: blockers of MT1-MMP proenzyme processing, primary screen, HT1080 RFP-PRO-GFP cells, GFP/RFP fluorescence; GFP/RFP ratio change, % at 20 µM; Matrix metalloproteinase-14 (Homo sapiens), P50281; AID 651647, 2012; GFP/RFP ratio fluorescence, overnight; percent of plate control window, DMSO zero; 0.061% of 360,000 active;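 active means GFP/RFP ratio change of at least 30% with cell ATP level not reduced by more than half and red fluorescence within 50% of control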
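Material: RFP-PRO-GFP reporter HT1080 cells. Dosing: single-point 20 µM compound, 1% DMSO. Controls: DMSO and RFP-L50D-GFP cell wells. Timing: cells overnight before dosing, compound overnight, 37 °C, 5% CO2. Measure: GFP/RFP fluorescence ratio.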
ATG4B inh: ATG4B protease inhibitors, primary screen, biochemical, fluorescence, uHTS | AID 504462, 2011 | ATG4B cleavage of LC3-PLA2, NBD-HPC fluorescence, 1 h | 0.51% of 340,000 active | Cysteine protease ATG4B (Homo sapiens), Q9Y4P1 | inhibition, % at 8.33 µM; in the data active means inhibition above about 40%
Target sequence (Q9Y4P1 whole entry, looked up): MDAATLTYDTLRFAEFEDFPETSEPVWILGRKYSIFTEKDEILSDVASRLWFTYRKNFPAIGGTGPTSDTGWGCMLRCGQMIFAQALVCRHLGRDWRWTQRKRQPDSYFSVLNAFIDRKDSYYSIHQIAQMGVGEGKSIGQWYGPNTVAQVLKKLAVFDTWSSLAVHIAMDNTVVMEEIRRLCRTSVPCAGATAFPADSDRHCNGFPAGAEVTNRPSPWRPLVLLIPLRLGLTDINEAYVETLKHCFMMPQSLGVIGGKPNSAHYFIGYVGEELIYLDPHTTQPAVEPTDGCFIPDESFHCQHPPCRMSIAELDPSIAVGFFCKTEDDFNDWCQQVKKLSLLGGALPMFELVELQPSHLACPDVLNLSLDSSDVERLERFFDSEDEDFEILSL
MPTP inh: mitochondrial permeability transition pore inhibitors, primary screen, biochemical, isolated mouse mitochondria, absorbance. Ca2+ swelling absorbance, 30 min. inhibition, % at 10 µM. 1.4% of 360,000 active;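 active means inhibition of 50% or more, scaled per plate between neutral and stimulator controls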
SKN-1 inh: suppressors of acrylamide-induced Pgst-4::GFP reporter in worms, primary screen, SKN-1 inhibitor project, whole organism, uHTS, GFP/RFP fluorescence ratio, strain VP596. AID 624304, 2012. inhibition, % at 21.8 µM. C. elegans VP596 Pgst-4::GFP/RFP ratio, 24 h. 0.49% of 360,000 active;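 active means interference check ratio from 0.5 to 1.5 plus GFP to RFP signal ratio inhibition reaching or exceeding a fixed threshold, cut at about 30% in these data, passing the limit was not always enough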
Rh123 counter: fluorescence retest of MPTP screen hits in isolated mitochondria, single concentration. membrane potential, Rhodamine 123 fluorescence. inhibition, % at 10 µM. 78% of 5,000 active. shares compounds with MPTP inh; in the data active means inhibition above about 22%
MPTP abs DR: mitochondrial permeability transition pore inhibitors, dose response, biochemical, absorbance, uHTS hits; shares compounds with MPTP inh; isolated mitochondria swelling; IC50, µM; 58% of 780 active; AID 651561, 2012; in the data active means IC50 below about 20 µM
MPTP counter DR: fluorescent counter-screen in isolated mitochondria, dose response, counter-screen for MPTP inhibitor project, biochemical, fluorescence, uHTS hits; shares compounds with MPTP inh; isolated mitochondria counterscreen, fluorescence read-out; IC50, µM; 49% of 780 active; AID 651564, 2012; in the data active means IC50 below about 80 µM
Of the large screens only hits and unclear results are named; the others gave an inactive call (follow-up assays come after a bar, where shown).

Cn1c2c(c(=O)n(C)c1=O)C(C(F)(F)F)(C(F)(F)F)N=C(c1ccc(Cl)cc1)N2	MPTP inh 99 | Rh123 counter 84
CCOC(=O)c1c(-n2cnnn2)sc2c1CCCC2	none
CSCCC(NS(=O)(=O)c1ccc(C)cc1)C(=O)Nc1ccc(C)cn1 (stereo unspecified)	none (no result: MT1-MMP act inh)
Cc1nccc(-c2cccc(N/N=C(\C#N)C(=O)c3ccccc3)c2)n1	none (no result: MT1-MMP act inh)
COc1cc(/C=C/C(=O)O)cc(S(=O)(=O)NC2CCCC2)c1OC	none
COCCCN(CC(=O)Nc1ccc(F)cc1)S(=O)(=O)c1cccs1	none
CCOC(=O)c1cc([N+](=O)[O-])sc1NC(=O)c1ccc(S(=O)(=O)N2CC3(C)CC2CC(C)(C)C3)cc1 (stereo unspecified)	MPTP inh 91.4 | Rh123 counter inactive | MPTP abs DR 2.38 | MPTP counter DR <2.5
CC(=O)c1c(C)[nH]c(C(=O)OCC(=O)Nc2sc3c(c2C#N)CCC(C)C3)c1C (stereo unspecified)	MPTP inh 105 | Rh123 counter 89
Cc1cc(=O)n2c(nc3ccccc32)s1	none (no result: ATG4B inh)
Cc1ccc(C(=O)Nc2ccc(Cc3ccncc3)cc2)cc1[N+](=O)[O-]	MPTP inh 99 | Rh123 counter 64
N#CCCn1nc(-c2ccccc2)cc1Nc1ccccc1NC(=O)C(F)(F)F	none
O=C(NC(NC(=S)Nc1c(Cl)cccc1Cl)C(Cl)(Cl)Cl)c1cccc([N+](=O)[O-])c1 (stereo unspecified)	MPTP inh 73 | Rh123 counter 54
COc1cccc(NC(=O)CN2CCN(c3ccc(F)cc3)CC2)c1	none
CC(=O)N(C)c1ccc(NC(=O)Nc2ccc(Cl)cc2)cc1	MPTP inh 56 | Rh123 counter 78
COc1ccc(-c2c(C(F)(F)F)[nH]n3c(=O)cc(-c4ccccc4)nc23)cc1	MPTP inh 82 | Rh123 counter 42
CC1Cc2cc(S(=O)(=O)NCc3ccccc3)ccc2N1C(=O)C1CCC1 (stereo unspecified)	MPTP inh 72 | Rh123 counter 53
Cc1ccnc(SCC(=O)Nc2sc3c(c2C#N)CCCC3)n1	MPTP inh 100 | Rh123 counter 125
CCc1ccc(CN(C)C(=O)c2cc(COc3ccc(-n4cncn4)cc3)on2)cc1	MPTP inh 59 | Rh123 counter 78
O=C(Nc1cccc(Cl)c1)C1C2CCC3C(CCC21)C3(Cl)Cl (stereo unspecified)	MPTP inh 99 | Rh123 counter 96
N#CCCn1nc(-c2ccc(Br)cc2)cc1Nc1ccccc1NC(=O)C(F)(F)F	MPTP inh 95 | Rh123 counter 84
O=C(COc1ccc2c(-c3ccccc3)cc(=O)oc2c1)Nc1cccnc1	MPTP inh 85 | Rh123 counter 87
O=C(O)c1ccc(N=NNc2cccc([N+](=O)[O-])c2)cc1	none
Cn1c(O)c(/C=C2\C=Nc3ccccc32)sc1=Nc1ccc(C(=O)O)cc1	none
COc1ccc(CCNCC(O)COc2cccc(Br)c2)cc1 (stereo unspecified)	MPTP inh 60 | Rh123 counter inactive | MPTP abs DR 5.1 | MPTP counter DR 47
CC(C)C(O)P(=O)(OCc1ccccc1)c1ccc(N(C)C)cc1 (stereo unspecified)	none
CCOC(=O)c1cc(-c2ccccc2)sc1NC(=O)C(C)OC(=O)c1cccnc1OCC (stereo unspecified)	MPTP inh 67.6 | Rh123 counter inactive | MPTP abs DR inactive | MPTP counter DR inactive
O=C(Nc1cc(C(F)(F)F)cc(C(F)(F)F)c1)c1ccc(Cn2cc(C(F)(F)F)ccc2=O)cc1	MPTP inh 72 | Rh123 counter 25
C=CC[n+]1c(/C=C2\C=Cc3cc(C)ccc3N2CC)ccc2ccccc21	MPTP inh 112 | Rh123 counter 78
c1ccc(-c2nnc(OCC3CCCO3)c3ccccc23)cc1 (stereo unspecified)	none
